The species entered for one experiment is Rattus norvegicus. As to the kind of experiment: Hydrolytic activity against esterase with hepatic microsomes relative to E16-1,2. Conditions: Liver.
The target in experiment [1] is T1, Estrogen receptor (Rattus norvegicus) (UniProt P06211+Q62986). The experiment is described as follows: Uterotropic activity relative to estradiol (E2). Type of experiment: functional, tissue-based. The note with it: Uterus. The method in brief:
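Immature female Sprague–Dawley rats, 22 days old, injected subcutaneously once a day for 3 days with test steroid in 0.1 mL sesame oil, 100 µg total dose; sesame oil controls; 5 ng E2 total run concurrently as reference. Uteri removed on day 4, blotted and weighed. n = 5, usually 2 separate experiments; activity expressed relative to E2.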

For experiment [2], the target named is T2, Estrogen receptor (Mus musculus) (UniProt O08537+P19785). The experiment is described as follows: Vaginal activity relative to estradiol (E2). Type of experiment: functional. The method in brief: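 Female CD-1 mice ovariectomized; 1 week later, compound instilled intravaginally in 10 μL sesame oil. Vaginal reductase induction measured and compared with 50 pg E2. n = 5–6 per group, at least two separate occasions.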

The target of experiment [3] is T2, Estrogen receptor (Mus musculus). The experiment is described as follows: In vivo vaginal activity in ovariectomised mice at 50 ng vaginal dose as pg estradiol dose for equivalent effect.
Experiment [4] addresses T1, Estrogen receptor (Rattus norvegicus). The experiment is described as follows: In vivo uterotropic activity at 100 ug subcutaneous dose in immature rats as ng estradiol dose for equivalent effect. Type of experiment: functional, organism-based. The method in brief: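 Immature (22-day) female Sprague–Dawley rats given daily subcutaneous injections in 0.1 mL sesame oil for 3 days, 100 μg total dose; controls received oil. Uteri removed, blotted and weighed on day 4. Compared with 5 ng E2 run concurrently; n = 5, usually 2 separate experiments.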

Experiment [5] concerns the target Estrogen receptor beta (Homo sapiens) (UniProt Q92731). The experiment is described as follows: Binding of […] to human estrogen receptor beta ligand binding domain expressed in Escherichia coli. The method in brief: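 Competitive binding against [3H]E2 using lysates of E. coli expressing human ERβ LBD (M214–Q530); incubated overnight at 0–2 °C. Result given as RBA versus E2 (E2 = 100); mean of 3 experiments, each in duplicate.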

Estrogen receptor beta (Homo sapiens), sequence (Q92731 whole entry, the tested form may be a part): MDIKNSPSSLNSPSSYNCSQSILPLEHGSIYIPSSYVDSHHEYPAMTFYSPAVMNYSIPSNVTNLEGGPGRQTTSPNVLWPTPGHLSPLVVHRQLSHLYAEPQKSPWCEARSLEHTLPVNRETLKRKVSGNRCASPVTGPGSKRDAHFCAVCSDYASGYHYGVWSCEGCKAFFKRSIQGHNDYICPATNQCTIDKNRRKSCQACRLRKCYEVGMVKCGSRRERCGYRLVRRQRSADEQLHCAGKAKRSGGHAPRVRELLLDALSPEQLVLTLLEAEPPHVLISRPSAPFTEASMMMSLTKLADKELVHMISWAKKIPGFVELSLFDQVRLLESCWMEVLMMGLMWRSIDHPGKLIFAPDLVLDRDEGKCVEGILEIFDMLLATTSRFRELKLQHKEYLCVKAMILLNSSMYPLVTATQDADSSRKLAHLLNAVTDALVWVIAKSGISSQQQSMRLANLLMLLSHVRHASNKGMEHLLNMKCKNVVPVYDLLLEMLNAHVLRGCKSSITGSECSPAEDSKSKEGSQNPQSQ
T2 sequence (O08537 whole entry, looked up): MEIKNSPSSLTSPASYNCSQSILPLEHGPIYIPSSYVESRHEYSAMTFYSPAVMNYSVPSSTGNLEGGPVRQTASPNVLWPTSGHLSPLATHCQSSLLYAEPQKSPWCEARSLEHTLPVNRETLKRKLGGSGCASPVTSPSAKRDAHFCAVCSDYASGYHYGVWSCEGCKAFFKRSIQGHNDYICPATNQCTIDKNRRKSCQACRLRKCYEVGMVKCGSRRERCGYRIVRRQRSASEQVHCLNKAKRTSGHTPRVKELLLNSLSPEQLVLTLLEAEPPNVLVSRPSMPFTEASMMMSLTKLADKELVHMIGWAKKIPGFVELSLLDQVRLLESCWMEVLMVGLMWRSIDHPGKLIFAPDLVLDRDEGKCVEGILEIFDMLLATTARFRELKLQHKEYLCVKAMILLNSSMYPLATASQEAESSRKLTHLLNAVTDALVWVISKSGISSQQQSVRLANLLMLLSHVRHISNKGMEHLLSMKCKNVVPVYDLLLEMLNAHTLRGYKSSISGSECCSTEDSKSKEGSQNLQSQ
T2 sequence (P19785 whole entry, looked up): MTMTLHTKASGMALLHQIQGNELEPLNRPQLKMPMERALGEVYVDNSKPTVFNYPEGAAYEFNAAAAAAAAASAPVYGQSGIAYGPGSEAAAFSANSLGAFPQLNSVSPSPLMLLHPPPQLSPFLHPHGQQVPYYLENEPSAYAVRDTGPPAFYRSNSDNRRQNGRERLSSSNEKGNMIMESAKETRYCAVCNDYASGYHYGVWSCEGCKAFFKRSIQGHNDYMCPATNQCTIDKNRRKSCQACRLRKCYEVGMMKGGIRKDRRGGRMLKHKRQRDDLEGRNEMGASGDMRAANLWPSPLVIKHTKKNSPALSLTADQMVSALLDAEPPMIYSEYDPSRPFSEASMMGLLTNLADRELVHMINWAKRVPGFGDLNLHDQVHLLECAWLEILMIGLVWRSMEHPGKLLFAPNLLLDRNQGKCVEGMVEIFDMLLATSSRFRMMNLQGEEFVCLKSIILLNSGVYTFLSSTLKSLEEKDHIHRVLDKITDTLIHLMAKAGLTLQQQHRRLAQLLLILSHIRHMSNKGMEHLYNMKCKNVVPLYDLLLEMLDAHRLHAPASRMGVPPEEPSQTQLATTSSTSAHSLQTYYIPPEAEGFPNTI

Consider `C[C@]12CC[C@@H]3c4ccc(O)cc4CC[C@H]3[C@@H]1[C@@H](C(=O)OCCF)C[C@@H]2O`, for which, in the experiment filed under Rattus norvegicus, the RHA is 4.5%.

For `CCCOC(=O)[C@@H]1Cc2cc(O)ccc2[C@H]2CC[C@]3(C)[C@@H](O)CC[C@H]3[C@@H]21`, the RHA in the experiment filed under Rattus norvegicus was determined as 0%.

`CCCCOC(=O)[C@H]1C[C@H](O)[C@@]2(C)CC[C@@H]3c4ccc(O)cc4CC[C@H]3[C@H]12` displayed an RHA in the experiment filed under Rattus norvegicus of 7%.

Take `COC(=O)C[C@H]1C[C@]2(C)[C@@H](O)CC[C@H]2[C@@H]2CCc3cc(O)ccc3[C@@H]12`: the Uterotropic activity was determined as 0.07 in experiment [1] and 6.5 in experiment [4]. Moreover, the Vaginal activity in experiment [2] was found to be 0.42; in experiment [3], 21. The compound also had an RHA in the experiment listed under Rattus norvegicus of 106%.

Consider `CCOC(=O)[C@@H]1C[C@H]2[C@@H]3CCc4cc(O)ccc4[C@H]3CC[C@]2(C)[C@H]1O`, for which the Activity in experiment [5] amounted to 0.3. The RHA in the experiment filed under Rattus norvegicus came to 100%.

Consider `C[C@]12CC[C@@H]3c4ccc(O)cc4C[C@@H](C(=O)OCCF)[C@H]3[C@@H]1CC[C@@H]2O`, for which the RHA in the experiment filed under Rattus norvegicus was 0%.

`CCCOC(=O)[C@H]1C[C@H](O)[C@@]2(C)CC[C@@H]3c4ccc(O)cc4CC[C@H]3[C@H]12` yielded an RHA in the experiment filed under Rattus norvegicus of 7.8%.

Regarding `CCCCOC(=O)[C@@H]1Cc2cc(O)ccc2[C@H]2CC[C@]3(C)[C@@H](O)CC[C@H]3[C@@H]21`, the RHA in the experiment listed under Rattus norvegicus stood at 0%.

On to `C[C@]12CC[C@@H]3c4ccc(O)cc4CC[C@H]3[C@@H]1CC[C@@H]2O`, for which, in experiment [5], the Activity stood at 100.

`CC(C)OC(=O)[C@H]1C[C@H](O)[C@@]2(C)CC[C@@H]3c4ccc(O)cc4CC[C@H]3[C@H]12` displayed an RHA in the experiment filed under Rattus norvegicus of 0.4%.

Take `CCOC(=O)[C@@H]1Cc2cc(O)ccc2[C@H]2CC[C@]3(C)[C@@H](O)CC[C@H]3[C@@H]21`: the Activity in experiment [5] turned out to be 9. Also, the Uterotropic activity in experiment [1] came out at 0.04; in experiment [4] it was 4. Further, the Vaginal activity in experiment [2] was found to be 0.44; in experiment [3], 22. For the same compound, in the experiment listed under Rattus norvegicus, the RHA is 0%.

In the experiment listed under Rattus norvegicus, `COC(=O)CC[C@H]1C[C@]2(C)[C@@H](O)CC[C@H]2[C@@H]2CCc3cc(O)ccc3[C@@H]12` displayed an RHA of 64%.

With `COC(=O)[C@@H]1Cc2cc(O)ccc2[C@H]2CC[C@]3(C)[C@@H](O)CC[C@H]3[C@@H]21`, the Uterotropic activity in experiment [1] was determined as 0.11; in experiment [4], 10.5. Moreover, the Vaginal activity in experiment [2] is 1; in experiment [3] it was 50. The compound further yielded an RHA in the experiment listed under Rattus norvegicus of 0%.

`COC(=O)CC[C@H]1C[C@H](O)[C@@]2(C)CC[C@@H]3c4ccc(O)cc4CC[C@H]3[C@H]12`: the RHA in the experiment filed under Rattus norvegicus came to 248%.

As to `CCOC(=O)C[C@H]1Cc2cc(O)ccc2[C@H]2CC[C@]3(C)[C@@H](O)CC[C@H]3[C@H]12`, in the experiment listed under Rattus norvegicus, the RHA came out at 0%.

For `C[C@]12CC[C@@H]3c4ccc(O)cc4CC[C@H]3[C@@H]1C[C@@H](C(=O)OCCF)[C@@H]2O`, the Uterotropic activity in experiment [1] was 0.02; in experiment [4] it was 2. Further, the Vaginal activity amounted to 0.42 in experiment [2] and 21 in experiment [3].

For the compound `CCOC(=O)C[C@@H]1Cc2cc(O)ccc2[C@H]2CC[C@]3(C)[C@@H](O)CC[C@H]3[C@H]12`, the RHA in the experiment filed under Rattus norvegicus stood at 70%.

The compound `CCOC(=O)CC[C@H]1C[C@]2(C)[C@@H](O)CC[C@H]2[C@@H]2CCc3cc(O)ccc3[C@@H]12` gave an Activity in experiment [5] of 64. In the experiment filed under Rattus norvegicus, this compound yielded an RHA of 542%.

`CCOC(=O)[C@H]1C[C@H](O)[C@@]2(C)CC[C@@H]3c4ccc(O)cc4CC[C@H]3[C@H]12` yielded an Activity in experiment [5] of 7. The Vaginal activity in experiment [2] is 0.42; in experiment [3], 21. Further, the Uterotropic activity in experiment [4] is 0. In the experiment listed under Rattus norvegicus, the RHA came to 2.3%.

For `COC(=O)C[C@H]1C[C@H](O)[C@@]2(C)CC[C@@H]3c4ccc(O)cc4CC[C@H]3[C@H]12`, the RHA in the experiment listed under Rattus norvegicus amounted to 31%.

Compound `COC(=O)C[C@@H]1Cc2cc(O)ccc2[C@H]2CC[C@]3(C)[C@@H](O)CC[C@H]3[C@H]12` gave an RHA in the experiment filed under Rattus norvegicus of 30%.

In turn, `CCOC(=O)C[C@H]1C[C@]2(C)[C@@H](O)CC[C@H]2[C@@H]2CCc3cc(O)ccc3[C@@H]12` yielded an Activity in experiment [5] of 70. In addition, the RHA in the experiment listed under Rattus norvegicus is 152%.

Consider `CCOC(=O)C[C@H]1C[C@H](O)[C@@]2(C)CC[C@@H]3c4ccc(O)cc4CC[C@H]3[C@H]12`, for which, in the experiment listed under Rattus norvegicus, the RHA turned out to be 71%.

On to `COC(=O)[C@H]1CC(O)[C@@]2(C)CC[C@@H]3c4ccc(O)cc4CC[C@H]3[C@H]12` (stereo partly specified), for which the Vaginal activity came to 0.38 in experiment [2] and 19 in experiment [3]. The Uterotropic activity in experiment [4] was determined as 0. This compound returned an RHA in the experiment listed under Rattus norvegicus of 1.7%.

For `CCOC(=O)CC[C@H]1C[C@H](O)[C@@]2(C)CC[C@@H]3c4ccc(O)cc4CC[C@H]3[C@H]12`, in the experiment listed under Rattus norvegicus, the RHA came to 674%.

These data come from ChEMBL document CHEMBL1145034.
